Results published in ChEMBL document CHEMBL1773020, “Discovery of fused bicyclic agonists of the orphan G-protein coupled receptor GPR119 with in vivo activity in rodent models of glucose control” (Bioorg Med Chem Lett, 2011).
Each block holds one compound with its values, some of them ahead of it. Calls of active or inactive are those of the source.

What was measured:
[1] = molecular target: T1, Glucose-dependent insulinotropic receptor (Rattus norvegicus, UniProt Q7TQN8); test: Agonist activity at rat GPR119 by melanophore assay; type: functional
T1 sequence (Q7TQN8 whole entry): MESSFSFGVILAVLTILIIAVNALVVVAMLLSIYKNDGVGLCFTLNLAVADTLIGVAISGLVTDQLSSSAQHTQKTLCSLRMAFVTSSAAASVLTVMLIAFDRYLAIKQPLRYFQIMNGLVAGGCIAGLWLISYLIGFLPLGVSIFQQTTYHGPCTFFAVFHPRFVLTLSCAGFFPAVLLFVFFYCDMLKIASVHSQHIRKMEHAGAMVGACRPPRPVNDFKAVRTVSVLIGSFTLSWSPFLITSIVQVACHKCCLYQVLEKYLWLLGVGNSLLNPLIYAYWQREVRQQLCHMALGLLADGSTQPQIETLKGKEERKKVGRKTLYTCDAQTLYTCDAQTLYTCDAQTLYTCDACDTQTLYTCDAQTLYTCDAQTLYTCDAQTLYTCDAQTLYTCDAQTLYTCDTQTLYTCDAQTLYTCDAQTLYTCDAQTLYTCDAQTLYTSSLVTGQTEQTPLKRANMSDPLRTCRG
In short: (§1)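 Agonist EC50 measured in melanophores transfected with the human or rat GPR119 receptor sequence. Values are means of multiple determinations (n).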

[2] = Aqueous solubility of the compound; type: physicochemical; settings: buffer
[3] = system: Rattus norvegicus; test: Antidiabetic activity in po dosed Sprague-Dawley rat assessed as oral glucose tolerance; type: functional; settings: read-out: MED
In short: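 SD rats were fasted 3–16 h, and compound was given po at −30 min after a tail-nick glucose reading. At time 0, glucose 3 g/kg po (6 ml/kg) was given. Glucometer readings were taken at 0, 30, 60 and 120 min. Each rat was used twice, one week apart.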

[4] = system: Mus musculus; test: Antidiabetic activity in po dosed C57/BL6 mouse assessed as oral glucose tolerance; type: functional; settings: read-out: MED
In short: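 C57/BL6 mice were handled twice and fasted 3–16 h. Compound was given 0–30 min before the first sample. At time 0 a glucose bolus ([…] as printed, po) was given. Tail-nick glucose was read by glucometer at 0, 20, 40, 60 and 120 min.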

[5] = Plasma protein binding in female cynomolgus monkey; type: ADME, cell-free, Macaca fascicularis; settings: read-out: PPB
[6] = Plasma protein binding in male cynomolgus monkey; type: ADME, cell-free, Macaca fascicularis; settings: read-out: PPB
[7] = Plasma protein binding in human; type: ADME, cell-free; settings: read-out: PPB
[8] = Plasma protein binding in female rat; type: ADME, cell-free; settings: read-out: PPB (converted)
[9] = Plasma protein binding in male rat; type: ADME, cell-free; settings: read-out: PPB (converted)
[10] = molecular target: Cytochrome P450 2C9 (Homo sapiens, UniProt P11712); test: Inhibition of CYP2C9; type: ADME
Cytochrome P450 2C9, sequence (P11712 whole entry): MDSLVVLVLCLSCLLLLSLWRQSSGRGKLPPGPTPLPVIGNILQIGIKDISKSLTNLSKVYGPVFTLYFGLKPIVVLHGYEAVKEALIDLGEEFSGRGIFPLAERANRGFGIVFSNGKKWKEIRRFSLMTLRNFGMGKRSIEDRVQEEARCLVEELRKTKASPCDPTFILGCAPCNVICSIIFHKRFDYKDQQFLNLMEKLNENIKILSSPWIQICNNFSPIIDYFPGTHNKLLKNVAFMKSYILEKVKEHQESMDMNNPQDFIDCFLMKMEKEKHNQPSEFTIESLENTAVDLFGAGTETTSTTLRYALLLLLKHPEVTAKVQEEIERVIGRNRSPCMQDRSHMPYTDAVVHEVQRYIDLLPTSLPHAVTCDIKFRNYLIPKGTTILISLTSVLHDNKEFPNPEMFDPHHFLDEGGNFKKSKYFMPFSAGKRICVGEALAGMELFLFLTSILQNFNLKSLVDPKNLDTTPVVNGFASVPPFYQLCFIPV
In short: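 Inhibition constant (Ki) determined in human hepatic microsomes.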

[11] = system: Caco-2; test: Apparent permeability across human Caco2 cells; type: ADME, cell-based
[12] = system: Salmonella typhimurium; test: Mutagenic activity in Salmonella Typhimurium; type: toxicity, organism-based; settings: salmonella enterica subsp. enterica serovar typhimurium
[13] = Mutagenic activity in mouse lymphoma; type: toxicity
[14] = Mutagenic activity in mouse micronuclei; type: toxicity
[15] = molecular target: Voltage-gated inwardly rectifying potassium channel KCNH2 (Homo sapiens, UniProt Q12809); test: Inhibition of human ERG by patch clamp assay
Voltage-gated inwardly rectifying potassium channel KCNH2, sequence (Q12809 whole entry): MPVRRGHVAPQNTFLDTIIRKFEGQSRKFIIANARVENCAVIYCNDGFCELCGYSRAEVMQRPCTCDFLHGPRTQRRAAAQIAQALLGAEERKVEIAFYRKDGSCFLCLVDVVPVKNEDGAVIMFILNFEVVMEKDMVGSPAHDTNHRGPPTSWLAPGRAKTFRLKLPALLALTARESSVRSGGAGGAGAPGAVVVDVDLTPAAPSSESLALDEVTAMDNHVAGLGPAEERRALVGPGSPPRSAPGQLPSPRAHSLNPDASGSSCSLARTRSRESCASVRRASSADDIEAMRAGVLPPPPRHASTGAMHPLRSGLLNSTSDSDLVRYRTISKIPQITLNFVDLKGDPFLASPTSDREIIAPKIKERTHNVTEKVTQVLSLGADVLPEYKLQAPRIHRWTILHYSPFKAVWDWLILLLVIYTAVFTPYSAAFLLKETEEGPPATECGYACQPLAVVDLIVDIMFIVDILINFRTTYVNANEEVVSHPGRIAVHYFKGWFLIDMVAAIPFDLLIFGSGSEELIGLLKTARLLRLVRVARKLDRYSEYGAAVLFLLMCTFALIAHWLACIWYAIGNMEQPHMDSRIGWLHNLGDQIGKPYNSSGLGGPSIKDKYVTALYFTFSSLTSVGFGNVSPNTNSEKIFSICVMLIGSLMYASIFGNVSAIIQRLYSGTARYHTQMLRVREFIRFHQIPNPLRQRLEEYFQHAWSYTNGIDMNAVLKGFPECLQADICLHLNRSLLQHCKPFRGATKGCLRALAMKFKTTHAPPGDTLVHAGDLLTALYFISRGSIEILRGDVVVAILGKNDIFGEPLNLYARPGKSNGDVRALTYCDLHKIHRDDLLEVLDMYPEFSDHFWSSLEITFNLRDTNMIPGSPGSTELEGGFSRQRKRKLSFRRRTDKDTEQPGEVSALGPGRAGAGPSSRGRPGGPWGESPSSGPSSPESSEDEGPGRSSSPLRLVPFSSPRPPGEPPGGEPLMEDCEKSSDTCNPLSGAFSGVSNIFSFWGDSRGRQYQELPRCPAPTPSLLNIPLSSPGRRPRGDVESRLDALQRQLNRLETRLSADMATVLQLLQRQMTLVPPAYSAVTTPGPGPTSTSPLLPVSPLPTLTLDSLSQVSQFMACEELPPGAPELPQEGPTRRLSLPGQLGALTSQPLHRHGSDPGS

[16] = system: Rattus norvegicus; test: Antidiabetic activity in hyperglycemic Sprague-Dawley rat model assessed as glucose dependent insulin release at 0.08 mg/kg/min, iv; type: functional, organism-based
In short: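 Hyperglycemic clamp in male SD rats fasted overnight. After 1 h of baseline glucose and insulin sampling, vehicle or compound was infused into the jugular vein for 2 h. Glucose was clamped at 100 mg/dl for hours 1–2, then raised to 300 mg/dl for hour 3 by a 30% glucose bolus and variable infusion. Plasma insulin was followed.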

[17] = Tmax in po dosed mouse; type: ADME, organism-based; settings: in vivo
[18] = Tmax in po dosed Sprague-Dawley rat; type: ADME, organism-based; settings: in vivo
[19] = Tmax in po dosed cynomolgus monkey; type: ADME, organism-based, Macaca fascicularis; settings: in vivo
[20] = Tmax in po dosed dog; type: ADME, organism-based, Canis lupus familiaris; settings: in vivo
[21] = Oral bioavailability in mouse; type: ADME, organism-based; settings: in vivo
[22] = Oral bioavailability in Sprague-Dawley rat; type: ADME, organism-based; settings: in vivo
[23] = Oral bioavailability in cynomolgus monkey; type: ADME, organism-based, Macaca fascicularis; settings: in vivo
[24] = Oral bioavailability in dog; type: ADME, organism-based, Canis lupus familiaris; settings: in vivo
[25] = system: Cynomolgus monkey; test: Volume of distribution at steady state in po dosed cynomolgus monkey; type: ADME, organism-based, Macaca fascicularis; settings: in vivo
[26] = system: Rattus norvegicus; test: Volume of distribution at steady state in po dosed Sprague-Dawley rat; type: ADME, organism-based; settings: in vivo
[27] = Elimination half life in iv dosed mouse; type: ADME, organism-based; settings: in vivo, read-out: beta t1/2 (converted)
[28] = Elimination half life in iv dosed Sprague-Dawley rat; type: ADME, organism-based; settings: in vivo, read-out: beta t1/2 (converted)
[29] = Elimination half life in iv dosed cynomolgus monkey; type: ADME, organism-based, Macaca fascicularis; settings: in vivo, read-out: beta t1/2 (converted)
[30] = Elimination half life in iv dosed dog; type: ADME, organism-based, Canis lupus familiaris; settings: in vivo, read-out: beta t1/2 (converted)
[31] = system: Rattus norvegicus; test: Antidiabetic activity in ZDF rat assessed as blood glucose level at 30 mg/kg, po measured on day 56; type: functional
In short: (§2)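 Male ZDF rats, 6 weeks old, baseline weight 200–250 g, were split into 3 groups by fed body weight and blood glucose. They received vehicle (100% PEG400) or compound daily for 56 days, n = 5–7 per group. Blood glucose and HbA1c were determined on days 1, 31 and 56, and body weight gain was recorded. Results are mean ± standard error.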

[32] = system: Rattus norvegicus; test: Antidiabetic activity in ZDF rat assessed as glycated hemoglobin level at 30 mg/kg, po measured on day 1; type: functional; in short: as §2
[33] = system: Rattus norvegicus; test: Antidiabetic activity in ZDF rat assessed as glycated hemoglobin level at 30 mg/kg, po measured on day 56; type: functional; in short: as §2
[34] = system: Rattus norvegicus; test: Antidiabetic activity in ZDF rat assessed as blood glucose level at 10 mg/kg, po measured on day 56; type: functional; in short: as §2
[35] = system: Rattus norvegicus; test: Antidiabetic activity in ZDF rat assessed as glycated hemoglobin level at 10 mg/kg, po measured on day 1; type: functional; in short: as §2
[36] = system: Rattus norvegicus; test: Antidiabetic activity in ZDF rat assessed as glycated hemoglobin level at 10 mg/kg, po measured on day 56; type: functional; in short: as §2
[37] = system: Rattus norvegicus; test: Antidiabetic activity in ZDF rat assessed as body weight gain at 10 mg/kg, po measured on day 56; type: functional; in short: as §2
[38] = system: Rattus norvegicus; test: Antidiabetic activity in ZDF rat assessed as body weight gain at 30 mg/kg, po measured on day 56; type: functional; in short: as §2
[39] = system: Rattus norvegicus; test: Antidiabetic activity in ZDF rat assessed as glycated hemoglobin level at 30 mg/kg, po measured on day 31
[40] = system: Rattus norvegicus; test: Antidiabetic activity in ZDF rat assessed as glycated hemoglobin level at 10 mg/kg, po measured on day 31
[41] = molecular target: T2, Glucose-dependent insulinotropic receptor (Homo sapiens, UniProt Q8TDV5); test: Agonist activity at human GPR119 by melanophore assay; type: functional; in short: as §1
T2 sequence (Q8TDV5 whole entry): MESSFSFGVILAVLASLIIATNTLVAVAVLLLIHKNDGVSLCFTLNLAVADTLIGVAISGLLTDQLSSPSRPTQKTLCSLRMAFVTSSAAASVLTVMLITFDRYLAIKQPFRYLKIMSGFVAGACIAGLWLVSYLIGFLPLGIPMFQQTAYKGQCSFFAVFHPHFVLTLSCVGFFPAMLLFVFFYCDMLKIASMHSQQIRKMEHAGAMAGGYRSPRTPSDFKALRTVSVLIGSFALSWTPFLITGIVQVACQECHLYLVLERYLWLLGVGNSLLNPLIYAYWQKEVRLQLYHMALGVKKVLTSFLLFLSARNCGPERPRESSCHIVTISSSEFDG

[42] = molecular target: T3, Glucose-dependent insulinotropic receptor (Homo sapiens) (UniProt Q8TDV5); test: Agonist activity at human GPR119 by melanophore assay relative to AR231453; type: functional
T3 sequence (whole entry): T2 sequence (Q8TDV5 whole entry)
In short: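 Melanophores transfected with human GPR119. Apparent Emax is the curve height normalized to the positive control AR231453, which is defined as a full agonist (100% efficacy).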

[43] = molecular target: T4, Glucose-dependent insulinotropic receptor (Rattus norvegicus) (UniProt Q7TQN8); test: Selectivity ratio of EC50 for rat GPR119 to EC50 for human GPR119
T4 sequence (whole entry): T1 sequence (Q7TQN8 whole entry)

Structure (SMILES): CS(=O)(=O)c1ccc(-n2ncc3c(OC4CCN(C(=O)OC5CCCC5)CC4)ncnc32)cc1
EC50 [41]: 14.6 nM | Emax [42]: 80% | Ratio EC50 [43]: 1.4 | EC50 [1]: 21 nM

Structure (SMILES): CC(C)(C)OC(=O)N1CCC(Sc2ncnc3c2cnn3-c2ccc(S(C)(=O)=O)cc2)CC1
EC50 [41]: 5.6 nM | Emax [42]: 104% | Ratio EC50 [43]: 3 | EC50 [1]: 15.5 nM

Structure (SMILES): CC(C)OC(=O)N1CCC(Oc2ncnc3c(-c4ccc(S(C)(=O)=O)cc4)noc23)CC1
EC50 [41]: 14 nM | Emax [42]: 65% | Ratio EC50 [43]: 3 | EC50 [1]: 40 nM

Structure (SMILES): CC(C)(C)OC(=O)N1CCC(Cc2ncnc3c2cnn3-c2ccc(S(C)(=O)=O)cc2F)CC1
EC50 [41]: 3.4 nM | Emax [42]: 72% | Ratio EC50 [43]: 25.9 | EC50 [1]: 88 nM

More lines, main results first:

EC50 [1]: 33 nM | solubility [2]: soluble | fraction unbound [5]: ≤ 0.01 | fraction unbound [6]: ≤ 0.01 | fraction unbound [7]: ≤ 0.01 | fraction unbound [8]: 0.034 | fraction unbound [9]: 0.07 | Ki [10]: 100 nM | permeability [11]: permeable | Tmax [17]: ≤ 120 min | Tmax [18]: ≤ 120 min | Tmax [19]: ≤ 120 min | Tmax [20]: 360 min | bioavailability [21]: 44% | bioavailability [22]: 44% | bioavailability [23]: 44% | bioavailability [24]: 22% | Vdss [25]: 0.1 L/kg | Vdss [26]: 2.6 L/kg | half-life [27]: 48 min | half-life [28]: 48 min | half-life [29]: 48 min | half-life [30]: 48 min
Structure (SMILES): CC(C)OC(=O)N1CCC(Oc2ncnc3c2cnn3-c2ccc(S(C)(=O)=O)cc2F)CC1
minimal effective dose [3]: 10 mg/kg | minimal effective dose [4]: 3 mg/kg | Activity [12]: Non-toxic | Activity [13]: Non-toxic | Activity [14]: Non-toxic | IC50 [15]: 3000 nM | Activity [16]: Active | Activity [31]: 105.2 mg/dL | Activity [32]: 3.4% | Activity [33]: 4.7% | Activity [34]: 359.3 mg/dL | Activity [35]: 3.5% | Activity [36]: 8.2% | Activity [37]: 224.9 g | Activity [38]: 204.2 g | Activity [39]: 5.2% | Activity [40]: 7.3%

EC50 [41]: 0.5 nM | Emax [42]: 98% | Ratio EC50 [43]: 14.6 | EC50 [1]: 7.3 nM
Structure (SMILES): CC(C)(C)OC(=O)N1CCC(Sc2ncnc3c2cnn3-c2ccc(S(C)(=O)=O)cc2F)CC1
